Test results taken from ChEMBL document CHEMBL1155526, “Discovery of a potent, orally active 11beta-hydroxysteroid dehydrogenase type 1 inhibitor for clinical study: identification of (S)-2-((1S,2S,4R)-bicyclo[2.2.1]heptan-2-ylamino)-5-isopropyl-5-methylthiazol-4(5H)-one (AMG 221)” (J Med Chem, 2010).
One block for each molecule: values may come before it. Activity calls are given as the source filed them. No cut-off for these calls is given here.

How the values were obtained:
[1] = molecular target: T1, 11-beta-hydroxysteroid dehydrogenase type 2 (Homo sapiens, UniProt P80365); experiment: Inhibition of 11beta-HSD2
T1 sequence (P80365 whole entry): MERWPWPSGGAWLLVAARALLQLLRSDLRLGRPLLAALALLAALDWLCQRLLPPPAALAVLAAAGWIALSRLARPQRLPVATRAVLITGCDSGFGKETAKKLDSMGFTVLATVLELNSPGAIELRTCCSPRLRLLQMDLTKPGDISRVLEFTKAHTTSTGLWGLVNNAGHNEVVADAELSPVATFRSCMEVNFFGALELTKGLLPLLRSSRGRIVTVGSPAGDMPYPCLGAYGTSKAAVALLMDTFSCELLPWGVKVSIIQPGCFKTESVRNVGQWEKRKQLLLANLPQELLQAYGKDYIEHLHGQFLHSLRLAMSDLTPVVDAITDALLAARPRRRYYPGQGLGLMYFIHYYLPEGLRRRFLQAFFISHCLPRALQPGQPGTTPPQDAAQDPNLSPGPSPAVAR

Glucocorticoid receptor = molecular target: T2, Glucocorticoid receptor (Homo sapiens, UniProt P04150); experiment: Inhibition of glucocorticoid receptor
T2 sequence (P04150 whole entry): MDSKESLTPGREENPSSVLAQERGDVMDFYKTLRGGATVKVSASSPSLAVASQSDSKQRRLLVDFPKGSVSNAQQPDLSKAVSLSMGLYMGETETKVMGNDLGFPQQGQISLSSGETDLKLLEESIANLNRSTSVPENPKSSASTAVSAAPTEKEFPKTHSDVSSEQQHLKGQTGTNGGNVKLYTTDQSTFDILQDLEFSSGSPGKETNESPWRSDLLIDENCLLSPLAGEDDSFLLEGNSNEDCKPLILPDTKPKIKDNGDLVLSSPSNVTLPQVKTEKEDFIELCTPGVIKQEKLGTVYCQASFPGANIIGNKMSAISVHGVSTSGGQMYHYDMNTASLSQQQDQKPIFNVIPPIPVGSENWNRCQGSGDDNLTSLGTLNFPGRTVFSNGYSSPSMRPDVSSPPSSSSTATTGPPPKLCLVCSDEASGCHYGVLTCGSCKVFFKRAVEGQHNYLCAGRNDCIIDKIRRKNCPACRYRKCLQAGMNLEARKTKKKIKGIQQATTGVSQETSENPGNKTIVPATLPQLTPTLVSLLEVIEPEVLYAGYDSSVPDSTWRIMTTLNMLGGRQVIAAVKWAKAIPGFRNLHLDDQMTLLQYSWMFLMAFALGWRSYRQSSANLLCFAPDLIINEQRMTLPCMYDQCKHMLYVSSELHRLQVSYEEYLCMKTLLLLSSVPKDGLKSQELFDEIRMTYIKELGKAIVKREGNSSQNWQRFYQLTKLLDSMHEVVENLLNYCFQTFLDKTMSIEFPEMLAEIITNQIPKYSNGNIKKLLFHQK

[2] = Clearance in CD1 mouse at 5 mg/kg, iv or 30 mg/kg, po; assay type: ADME, organism-based; settings: in vivo
How it was run: (§1)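 iv: mouse 5, rat 2, dog 3, monkey 2 mg/kg in 10% dimethylacetamide/23% water/67% PEG 400. po: mouse 30, rat 10, monkey 10 mg/kg in 0.1% Tween-80/0.5% CMC in water; dog 10 mg/kg in the iv vehicle. Plasma sampled at various time points for drug levels. Half-life is terminal.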

[3] = Volume of distribution at steady state in CD1 mouse at 5 mg/kg, iv or 30 mg/kg, po; assay type: ADME, organism-based; settings: in vivo, read-out: Vdss; how it was run: as §1
[4] = Terminal half life in CD1 mouse at 5 mg/kg, iv or 30 mg/kg, po; assay type: ADME, organism-based; settings: in vivo, read-out: beta t1/2 (converted); how it was run: as §1
[5] = Bioavailability in CD1 mouse at 5 mg/kg, iv or 30 mg/kg, po; assay type: ADME, organism-based; settings: in vivo; how it was run: as §1
Cytochrome P450 3A4 = Cytochrome P450 3A4 (Homo sapiens, UniProt P08684); experiment: Inhibition of CYP3A4; assay type: ADME
Sequence of Cytochrome P450 3A4 (P08684 whole entry): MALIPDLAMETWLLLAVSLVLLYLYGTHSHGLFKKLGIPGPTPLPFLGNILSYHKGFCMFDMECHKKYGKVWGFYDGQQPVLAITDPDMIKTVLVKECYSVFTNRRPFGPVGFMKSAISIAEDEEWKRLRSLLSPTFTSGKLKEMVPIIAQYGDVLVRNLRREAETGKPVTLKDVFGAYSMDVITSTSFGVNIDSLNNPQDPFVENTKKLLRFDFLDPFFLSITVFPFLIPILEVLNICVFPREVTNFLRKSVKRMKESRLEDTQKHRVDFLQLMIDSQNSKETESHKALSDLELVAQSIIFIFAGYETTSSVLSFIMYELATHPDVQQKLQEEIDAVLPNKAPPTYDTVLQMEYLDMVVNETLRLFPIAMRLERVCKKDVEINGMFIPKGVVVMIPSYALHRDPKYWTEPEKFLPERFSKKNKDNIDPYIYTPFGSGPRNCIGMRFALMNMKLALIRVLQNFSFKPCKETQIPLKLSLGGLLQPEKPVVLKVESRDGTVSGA

Cytochrome P450 2D6 = Cytochrome P450 2D6 (Homo sapiens, UniProt P10635); experiment: Inhibition of CYP2D6; assay type: ADME
Sequence of Cytochrome P450 2D6 (P10635 whole entry): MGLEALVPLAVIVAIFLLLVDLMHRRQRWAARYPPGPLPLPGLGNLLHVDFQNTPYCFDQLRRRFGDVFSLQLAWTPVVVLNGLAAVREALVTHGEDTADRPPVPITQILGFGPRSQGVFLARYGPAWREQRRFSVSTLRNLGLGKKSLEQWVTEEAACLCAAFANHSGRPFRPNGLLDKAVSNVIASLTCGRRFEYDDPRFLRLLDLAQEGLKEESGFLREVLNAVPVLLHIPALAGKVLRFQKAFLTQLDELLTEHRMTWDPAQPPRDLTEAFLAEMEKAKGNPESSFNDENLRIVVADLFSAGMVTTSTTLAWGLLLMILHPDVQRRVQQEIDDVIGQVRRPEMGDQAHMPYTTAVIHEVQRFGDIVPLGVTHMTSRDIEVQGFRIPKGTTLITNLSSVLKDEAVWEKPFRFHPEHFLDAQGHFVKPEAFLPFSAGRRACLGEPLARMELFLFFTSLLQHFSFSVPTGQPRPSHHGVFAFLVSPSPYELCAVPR

Cytochrome P450 1A2 = molecular target: T3, Cytochrome P450 1A2 (Homo sapiens, UniProt P05177); experiment: Inhibition of CYP1A2; assay type: ADME
T3 sequence (P05177 whole entry): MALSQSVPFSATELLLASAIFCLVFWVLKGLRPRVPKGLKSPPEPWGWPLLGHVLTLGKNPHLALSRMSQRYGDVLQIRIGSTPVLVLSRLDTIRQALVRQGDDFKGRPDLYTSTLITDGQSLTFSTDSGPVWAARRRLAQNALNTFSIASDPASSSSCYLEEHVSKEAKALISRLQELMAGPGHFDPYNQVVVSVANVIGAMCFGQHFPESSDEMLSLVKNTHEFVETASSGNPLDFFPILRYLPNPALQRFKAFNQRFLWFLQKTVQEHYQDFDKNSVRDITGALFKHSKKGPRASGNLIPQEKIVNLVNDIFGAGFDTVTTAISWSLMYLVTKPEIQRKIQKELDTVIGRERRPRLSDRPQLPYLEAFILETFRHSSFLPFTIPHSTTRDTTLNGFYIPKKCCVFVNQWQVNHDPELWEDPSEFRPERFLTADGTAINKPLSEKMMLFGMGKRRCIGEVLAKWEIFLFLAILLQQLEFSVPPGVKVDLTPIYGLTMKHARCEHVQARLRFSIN

Cytochrome P450 2C9 = Cytochrome P450 2C9 (Homo sapiens, UniProt P11712); experiment: Inhibition of CYP2C9; assay type: ADME
Sequence of Cytochrome P450 2C9 (P11712 whole entry): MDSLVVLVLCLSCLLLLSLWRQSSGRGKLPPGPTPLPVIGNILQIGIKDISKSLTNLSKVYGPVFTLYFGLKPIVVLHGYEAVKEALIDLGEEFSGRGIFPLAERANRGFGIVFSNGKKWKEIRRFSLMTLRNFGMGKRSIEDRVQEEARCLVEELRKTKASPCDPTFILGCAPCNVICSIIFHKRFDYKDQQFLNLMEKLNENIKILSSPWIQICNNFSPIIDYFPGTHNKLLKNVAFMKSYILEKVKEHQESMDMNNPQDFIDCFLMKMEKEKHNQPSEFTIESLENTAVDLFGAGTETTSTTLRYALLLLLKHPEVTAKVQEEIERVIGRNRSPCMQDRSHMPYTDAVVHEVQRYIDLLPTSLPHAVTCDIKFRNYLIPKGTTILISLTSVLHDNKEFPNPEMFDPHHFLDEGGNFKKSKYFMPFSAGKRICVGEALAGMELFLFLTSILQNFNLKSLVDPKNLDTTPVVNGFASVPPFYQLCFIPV

Cytochrome P450 2C19 = Cytochrome P450 2C19 (Homo sapiens, UniProt P33261); experiment: Inhibition of CYP2C19; assay type: ADME
Sequence of Cytochrome P450 2C19 (P33261 whole entry): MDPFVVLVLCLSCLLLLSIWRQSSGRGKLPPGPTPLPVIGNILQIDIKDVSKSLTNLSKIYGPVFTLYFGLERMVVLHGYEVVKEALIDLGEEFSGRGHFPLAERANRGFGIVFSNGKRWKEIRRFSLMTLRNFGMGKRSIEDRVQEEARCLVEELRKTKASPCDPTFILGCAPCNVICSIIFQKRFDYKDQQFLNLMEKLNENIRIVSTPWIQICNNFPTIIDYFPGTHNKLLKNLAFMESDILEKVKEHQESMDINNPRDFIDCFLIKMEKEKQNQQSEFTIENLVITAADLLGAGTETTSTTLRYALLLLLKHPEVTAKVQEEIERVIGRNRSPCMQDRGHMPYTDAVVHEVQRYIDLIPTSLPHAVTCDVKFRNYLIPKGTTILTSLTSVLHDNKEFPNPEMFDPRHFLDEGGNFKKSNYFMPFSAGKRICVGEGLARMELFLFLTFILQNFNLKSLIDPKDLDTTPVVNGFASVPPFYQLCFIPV

[6] = Metabolic stability in liver microsomes; assay type: ADME, Microsome
Mus musculus [7] = experiment: Ex vivo inhibition of 11beta-HSD1 in high fat diet-fed C57BL/6 mouse inguinal fat at 5 mg/kg, po measured at 4 hrs by ELISA; assay type: functional; settings: C57BL/6, 4 h
Mus musculus [8] = experiment: Ex vivo inhibition of 11beta-HSD1 in high fat diet-fed C57BL/6 mouse inguinal fat at 15 mg/kg, po measured at 4 hrs by ELISA; assay type: functional; settings: C57BL/6, 4 h
Mus musculus [9] = experiment: Ex vivo inhibition of 11beta-HSD1 in high fat diet-fed C57BL/6 mouse inguinal fat at 50 mg/kg, po measured at 4 hrs by ELISA; assay type: functional; settings: C57BL/6, 4 h
Mus musculus [10] = experiment: Ex vivo inhibition of 11beta-HSD1 in high fat diet-fed C57BL/6 mouse inguinal fat at 5 mg/kg, po measured at 8 hrs by ELISA; assay type: functional; settings: C57BL/6, 8 h
Mus musculus [11] = experiment: Ex vivo inhibition of 11beta-HSD1 in high fat diet-fed C57BL/6 mouse inguinal fat at 15 mg/kg, po measured at 8 hrs by ELISA; assay type: functional; settings: C57BL/6, 8 h
Mus musculus [12] = experiment: Ex vivo inhibition of 11beta-HSD1 in high fat diet-fed C57BL/6 mouse inguinal fat at 50 mg/kg, po measured at 8 hrs by ELISA; assay type: functional; settings: C57BL/6, 8 h
Mus musculus [13] = experiment: Antidiabetic activity in diet-induced obese mouse assessed as decrease in fed blood glucose level at 25 to 50 mg/kg, po administered via gavage BID for 13 days measured after day 13 by glucose tolerance test; assay type: functional, organism-based
How it was run: (§2)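 Male C57BL/6 mice on high-fat diet from 3 weeks of age for 12 weeks (DIO), grouped n = 11-12 by pretreatment glucose and body weight. Oral gavage 25 or 50 mg/kg b.i.d. (half dose morning, half afternoon) or vehicle (0.1% Tween-80, 0.5% CMC in water) for 13-14 days. Fed blood glucose by glucose meter, plasma insulin by radioimmunoassay, body weight at study end.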

Mus musculus [14] = experiment: Antidiabetic activity in diet-induced obese mouse assessed as decrease in plasma insulin level at 25 to 50 mg/kg, po administered via gavage BID for 13 days measured after day 13 by glucose tolerance test; assay type: functional, organism-based; how it was run: as §2
Mus musculus [15] = experiment: Antiobesity activity in po dosed diet-induced obese mouse assessed as decrease in body weight administered via gavage BID for 13 days measured after day 13; assay type: functional, organism-based; how it was run: as §2
[16] = Clearance in Beagle dog at 3 mg/kg, iv or 10 mg/kg, po; settings: in vivo
[17] = Bioavailability in Beagle dog at 3 mg/kg, iv or 10 mg/kg, po; settings: in vivo
[18] = Clearance in cynomolgus monkey at 2 mg/kg, iv or 10 mg/kg, po; settings: in vivo
[19] = Clearance in Sprague-Dawley rat at 2 mg/kg, iv or 10 mg/kg, po; settings: in vivo
[20] = Terminal half life in Beagle dog at 3 mg/kg, iv or 10 mg/kg, po; settings: in vivo, read-out: beta t1/2 (converted)
[21] = Bioavailability in cynomolgus monkey at 2 mg/kg, iv or 10 mg/kg, po; settings: in vivo
[22] = Bioavailability in Sprague-Dawley rat at 2 mg/kg, iv or 10 mg/kg, po; settings: in vivo
[23] = Terminal half life in cynomolgus monkey at 2 mg/kg, iv or 10 mg/kg, po; settings: in vivo, read-out: beta t1/2 (converted)
[24] = Terminal half life in Sprague-Dawley rat at 2 mg/kg, iv or 10 mg/kg, po; settings: in vivo, read-out: beta t1/2 (converted)
[25] = Volume of distribution at steady state in Beagle dog at 3 mg/kg, iv or 10 mg/kg, po; settings: in vivo, read-out: Vdss
[26] = Volume of distribution at steady state in cynomolgus monkey at 2 mg/kg, iv or 10 mg/kg, po; settings: in vivo, read-out: Vdss
Mus musculus [27] = experiment: Antidiabetic activity in diet-induced obese mouse assessed as mild improvement of glucose tolerance at 25 to 50 mg/kg, po BID for 13 days measured on day 14 after 12 hrs of fasting by glucose tolerance test
Mus musculus [28] = experiment: Antidiabetic activity in diet-induced obese mouse assessed as decrease in fed blood glucose level at 5 mg/kg administered QD via high fat-diet for 13 days measured after day 13 by glucose tolerance test; assay type: functional, organism-based; parameters: dose 5 mg/kg
How it was run: (§3)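 DIO male C57BL/6 mice (12 weeks high-fat diet), n = 11-12 per group. Rosiglitazone given in the high-fat chow at ~5 mg/kg/day for 13 or 14 days. Fed blood glucose by glucose meter and plasma insulin by radioimmunoassay before and at end of treatment. Body weight taken at end of treatment.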

Mus musculus [29] = experiment: Antidiabetic activity in diet-induced obese mouse assessed as decrease in plasma insulin level at 5 mg/kg administered QD via high fat-diet for 13 days measured after day 13 by glucose tolerance test; assay type: functional, organism-based; parameters: dose 5 mg/kg; how it was run: as §3
Mus musculus [30] = experiment: Antiobesity activity in diet-induced obese mouse assessed as decrease in body weight at 5 mg/kg administered QD via high fat-diet for 13 days measured after day 13; assay type: functional, organism-based; parameters: dose 5 mg/kg; how it was run: as §3
Mus musculus [31] = experiment: Antidiabetic activity in diet-induced obese mouse assessed as improvement of glucose tolerance at 5 mg/kg, QD for 13 days measured on day 14 after 12 hrs of fasting by glucose tolerance test
Rattus norvegicus [32] = experiment: Metabolic epimerization in Sprague-Dawley rat assessed as formation of [R]-2-((1S,2S,4R)-bicyclo[2.2.1]heptan-2-ylamino)-5-5iospropylthiazol-4(5H)-one at 10 mg/kg, po up to 24 hrs by LC-MS/MS analysis; assay type: ADME, organism-based; parameters: dose 10 mg/kg, route oral; settings: in vivo
How it was run: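 Sprague-Dawley rats (n = 2/group) dosed orally at 10 mg/kg. Plasma taken predose and at intervals up to 24 h. Diastereomers separated by HPLC, quantified by positive-ion ESI MS/MS with single ion monitoring. AUC ratio of epimer to parent calculated.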

Rattus norvegicus [33] = experiment: Metabolic epimerization in Sprague-Dawley rat assessed as formation of [R]-2-((1S,2S,4R)-bicyclo[2.2.1]heptan-2-ylamino)-5-5iospropylthiazol-4(5H)-one at 10 mg/kg up to 24 hrs by LC-MS/MS analysis; settings: in vivo

IC50 [1]: > 10 µM
IC50 (Glucocorticoid receptor): > 10 µM
clearance [2]: 52.7 mL/min/kg
Vd [3]: 1 L/kg
half-life [4]: 15.6 h
bioavailability [5]: 54%
IC50 (Cytochrome P450 3A4): > 15 µM
IC50 (Cytochrome P450 2D6): > 15 µM
IC50 (Cytochrome P450 1A2): > 15 µM
IC50 (Cytochrome P450 2C9): > 15 µM
IC50 (Cytochrome P450 2C19): > 15 µM
Km [6]: > 100 µM
clearance [16]: 15.7 mL/min/kg
bioavailability [17]: 50%
clearance [18]: 31.5 mL/min/kg
clearance [19]: 22.7 mL/min/kg
half-life [20]: 8.1 h
bioavailability [21]: 7%
bioavailability [22]: 34%
half-life [23]: 0.6 h
half-life [24]: 41.5 h
Vd [25]: 1.02 L/kg
Vd [26]: 0.98 L/kg
Structure (SMILES): CC(C)[C@]1(C)SC(N[C@H]2C[C@@H]3CC[C@H]2C3)=NC1=O
inhibition in vivo at 5 mg/kg (Mus musculus [7]): 33%
inhibition in vivo at 15 mg/kg (Mus musculus [8]): 55%
inhibition in vivo at 50 mg/kg (Mus musculus [9]): 47%
inhibition in vivo at 5 mg/kg (Mus musculus [10]): 10%
inhibition in vivo at 15 mg/kg (Mus musculus [11]): 36%
inhibition in vivo at 50 mg/kg (Mus musculus [12]): 39%
inhibition (Mus musculus [13]): Active
inhibition (Mus musculus [14]): Active
inhibition (Mus musculus [15]): Dose-dependent effect
Activity (Mus musculus [27]): Active

Structure (SMILES): CN(CCOc1ccc(CC2SC(=O)NC2=O)cc1)c1ccccn1 (centres undefined)
inhibition (Mus musculus [28]): Active
inhibition (Mus musculus [29]): Active
inhibition (Mus musculus [30]): inactive
Activity (Mus musculus [31]): inactive

Activity (Rattus norvegicus [32]): 39%
Activity (Rattus norvegicus [33]): 39%
Structure (SMILES): CC(C)[C@@H]1SC(N[C@H]2C[C@@H]3CC[C@H]2C3)=NC1=O
